Results published in article PMC7933111 (ACS chemical neuroscience, 2021).
Like-named read-outs stand apart in the source and are kept apart here.

Columns and labels:
[1] = tested on: rats trained to distinguish DOM from vehicle; conditions: cited from earlier work
C57BL/6 wild-type mice = assay: Head-twitch response; type: in vivo, mouse; conditions: for HTR counts vs vehicle: 5 mg/kg, first 30 min postinjection, wild-type; for effect of antagonist pretreatment on HTR in mice administered 1-NP or 2-NP: 5-HT1AR antagonist WAY100635 or 5-HT2CR antagonist SB-242084 pretreatment
5-HT2AR [2] = biological target: T1, 5-HT2AR (Homo sapiens, UniProt P28223); assay: Intracellular Ca2+ mobilization; type: cell-based; conditions: for Emax: HEK293, read-out: Emax (Ca2+ mobilization)
5-HT2A-KO mice = assay: Head-twitch response; type: in vivo, mouse; conditions: 5 mg/kg, first 30 min postinjection
Procedure, shortened: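 Adult (8–16 weeks) male 5-HT2A-KO mice rederived from 129sv (F5), from the authors' colony. After 30 min of chamber habituation for baseline, mice were dosed and followed 90 min by magnetometer. HTR counts were automated with minor visual checking and summed over the first 30 min post-injection, then compared with vehicle by one-way ANOVA with Bonferroni post hoc; n = 5–12.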

5-HT2AR [3] = biological target: T1, 5-HT2AR; type: binding
mice [4] = assay: Quantification of feces; type: in vivo, mouse
Procedure, shortened: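 Mice habituated to the monitoring chambers and to i.p. injections were acclimated 30 min, then injected i.p. with drug(s) or saline vehicle at 10 μL/g. Feces were counted over the first 30 min; pellets present before or immediately after injection were excluded. n = 9; two-way ANOVA with Bonferroni post hoc.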

5-HT2AR [5] = assay: IP1 accumulation in vivo; design: species or system mouse
Procedure, shortened: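 Male C57BL/6 mice, 10 weeks old, received LiCl 200 mg/kg and returned home 30 min before treatment; co-administered antagonist was given in the same solution. Mice were decapitated 60 min later, and frontal cortex and posterior cerebellum were frozen at −80 °C. Tissue was bead-lysed at 4 °C in kit buffer with 50 mM LiCl and centrifuged at 17 000g. HTRF was read in duplicate; inverted 615/665 ratio, cortex/cerebellum fold-change; n = 3/group.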

5-HT2AR [6] = biological target: T1, 5-HT2AR; type: binding; remark: listed apart in the source
5-HT2AR [7] = assay: [3H]ketanserin binding displacement, mouse frontal cortex membranes; conditions: 5 nM [3H]ketanserin
5-HT2AR [8] = biological target: T1, 5-HT2AR; assay: IP1 accumulation in vitro; type: cell-based; conditions: single concentration, 30 min at 37 °C
c-fos, egr-1, egr-2 [9] = assay: Immediate early gene expression in somatosensory cortex, 5-HT2AR-KO mice; type: in vivo, mouse; conditions: 5 mg/kg, 60 min, 5-HT2AR-KO littermates
Procedure, shortened: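 Adult (10–20 weeks) 129S6/SvEv 5-HT2AR-KO mice, born to Htr2a± heterozygote breeders. Somatosensory cortex was taken 60 min after 5 mg/kg test compound or vehicle, and c-fos, egr-1 and egr-2 expression was measured alongside a housekeeping gene; n = 5.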

c-fos, egr-1, egr-2 [10] = assay: Immediate early gene expression in somatosensory cortex, wild-type mice; type: in vivo, mouse; conditions: 5 mg/kg, 60 min, wild-type 129S6/SvEv
mice [11] = assay: GI effect of 5-HTP in mice; type: in vivo, mouse; conditions: i.p., data not shown

T1 sequence (P28223 whole entry): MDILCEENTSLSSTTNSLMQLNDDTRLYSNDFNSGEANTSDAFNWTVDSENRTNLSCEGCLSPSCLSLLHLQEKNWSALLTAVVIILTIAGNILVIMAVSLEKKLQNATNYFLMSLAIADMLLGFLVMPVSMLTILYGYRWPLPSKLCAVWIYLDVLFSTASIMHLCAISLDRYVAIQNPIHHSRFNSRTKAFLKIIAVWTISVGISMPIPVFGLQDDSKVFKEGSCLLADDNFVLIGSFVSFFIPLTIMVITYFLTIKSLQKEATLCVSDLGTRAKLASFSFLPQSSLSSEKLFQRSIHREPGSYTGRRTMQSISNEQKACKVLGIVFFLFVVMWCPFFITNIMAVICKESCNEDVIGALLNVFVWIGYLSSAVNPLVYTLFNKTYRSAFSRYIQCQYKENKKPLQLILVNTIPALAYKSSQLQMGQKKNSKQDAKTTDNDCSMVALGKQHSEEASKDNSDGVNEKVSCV

Compound: c1ccc2cc(N3CCNCC3)ccc2c1 [2-NP, 1-(naphthalen-2-yl)piperazine]
- generalization for the DOM stimulus [1]: full generalization
- HTR counts vs vehicle (C57BL/6 wild-type mice): increase in HTR that differed statistically from vehicle
- ED50 (C57BL/6 wild-type mice; Mus musculus, ip, read-out: ED50 (HTR)): 0.42 ± 0.2 mg/kg
- HTR dose-response (C57BL/6 wild-type mice; i.p.): dose-dependent
- EC50 (5-HT2AR [2]): 0.15 µM
- Emax (5-HT2AR [2]): 48.9%
- HTR vs vehicle in 5-HT2AR-KO mice (5-HT2A-KO mice): did not differ
- Ki (5-HT2AR [3]): 0.724 µM

Compound: c1ccc2c(N3CCNCC3)cccc2c1 [1-NP, 1-(naphthalen-1-yl)piperazine]
- HTR counts vs vehicle (C57BL/6 wild-type mice): Neither isoquipazine nor 1-NP produced changes in HTR counts
- HTR dose-response (C57BL/6 wild-type mice; i.p.): apparent suppression of HTR counts at all tested doses
- Ki (5-HT2AR [3]): 0.1 µM

Compound: Cc1nccn1CC1CCc2c(c3ccccc3n2C)C1=O (stereo not drawn) [ondansetron, 1,2,3,9-tetrahydro-9-methyl-3-[(2-methyl-1H-imidazol-1-yl)methyl]-4H-carbazol-4-one]
- effect on quipazine-induced feces count increase (mice [4]; ondansetron 1 mg/kg with quipazine 5 mg/kg, 30 min following cotreatment): successfully reduced

Compound: COc1cccc([C@H](O)C2CCN(CCc3ccc(F)cc3)CC2)c1OC [M100907, (R)-(+)-α-(2,3-dimethoxyphenyl)-1-[2-(4-fluorophenyl)ethyl]-4-pipidinemethanol]
- effect on quipazine-induced IP1 accumulation in vivo (5-HT2AR [5]; M100907 0.1 mg/kg with quipazine 5 mg/kg): successfully blocked

Compound: c1ccc2nc(N3CCNCC3)ccc2c1 [quipazine, 2-(piperazin-1-yl)quinoline]
- effect on feces count (mice [4]; quipazine 5 mg/kg, first 30 min): feces count increase
- Ki (5-HT2AR [6]): 5.13 µM
- effect on HTR counts (C57BL/6 wild-type mice; different doses, i.p., 90 min recording): robust and long-lasting increase on HTR counts
- duration of HTR increase (C57BL/6 wild-type mice; highest doses evaluated): over 90 min
- time of peak of HTR increase post injection (C57BL/6 wild-type mice; i.p.): ≤ 30 min
- EC50 (5-HT2AR [2]): 7.26 µM
- Emax (5-HT2AR [2]): 44.3%
- pKi (5-HT2AR [7]): 5.601 ± 0.16
- IP1 accumulation (in words) (5-HT2AR [8]): robust increase of IP1 accumulation
- changes in c-fos, egr-1 and egr-2 expression (c-fos, egr-1, egr-2 [9]): not observed
- cortical expression of c-fos, egr-1 and egr-2 (c-fos, egr-1, egr-2 [10]): exhibited changes in the cortical expression of c-fos, egr-1, and egr-2
- IP1 accumulation in frontal cortex vs vehicle (5-HT2AR [5]; 5 mg/kg, LiCl 200 mg/kg pretreatment, 60 min): greater accumulation of IP1
- HTR vs vehicle in 5-HT2AR-KO mice (5-HT2A-KO mice): did not differ
- Ki (5-HT2AR [3]): 20 µM

Compound: 6-chloro-2,3-dihydro-5-methyl-N-[6-[(2-methyl-3-pyridinyl)oxy]-3-pyridinyl]-1H-indole-1-carboxyamide dihydrochloride [SB-242084]
- effect of antagonist pretreatment on HTR in mice administered 1-NP or 2-NP (C57BL/6 wild-type mice): did not significantly affect HTR

Compound: c1ccc2c(N3CCNCC3)nccc2c1 [isoquipazine, 1-(piperazin-1-yl)isoquinoline]
- HTR counts vs vehicle (C57BL/6 wild-type mice): Neither isoquipazine nor 1-NP produced changes in HTR counts
- IC50 (5-HT2AR [2]): 24.7 µM
- Ki (5-HT2AR [3]): 3.8 µM

Compound: N[C@@H](Cc1c[nH]c2ccc(O)cc12)C(=O)O [5-HTP, 5-hydroxytryptophan]
- GI effect (mice [11]): produced diarrhea

Compound: COc1ccccc1N1CCN(CCN(C(=O)C2CCCCC2)c2ccccn2)CC1.O=C(O)/C=C\C(=O)O [WAY100635, N-[2-[4-(2-methoxyphenyl)-1-piperazinyl]ethyl]-N-2-pyridinylcyclohexanecarboxamide maleate]
- effect of antagonist pretreatment on HTR in mice administered 1-NP or 2-NP (C57BL/6 wild-type mice): did not significantly affect HTR
